Assay results collected from several papers.
Each line is one published result; the experiments were not run side by side.
KIT D816V: Mast/stem cell growth factor receptor Kit (KIT, Homo sapiens, UniProt P10721, D816V)
KIT D816H: Mast/stem cell growth factor receptor Kit (KIT, Homo sapiens, UniProt P10721, D816H)
KIT T670I/V559D: Mast/stem cell growth factor receptor Kit (KIT, Homo sapiens, UniProt P10721, T670I/V559D)
KIT V559D/V654A: Mast/stem cell growth factor receptor Kit (KIT, Homo sapiens, UniProt P10721, V559D/V654A)
KIT V559D: Mast/stem cell growth factor receptor Kit (KIT, Homo sapiens, UniProt P10721, V559D)
KIT A829P: Mast/stem cell growth factor receptor Kit (KIT, Homo sapiens, UniProt P10721, A829P)
KIT: Mast/stem cell growth factor receptor Kit (KIT, Homo sapiens, UniProt P10721)

The remaining binding of `C[C@H]1CCN(c2nccc(-c3cnn4ncccc34)n2)C1` is reported as 73% (Mast/stem cell growth factor receptor Kit, autoinhibited (KIT, Homo sapiens, UniProt P10721); binding; 1 µM).
`O=C(O)[C@@H]1[C@@H](Cn2nnc3ccccc3c2=O)CC[C@H]1C(=O)c1ccc(OCCC2CCOCC2)cc1` gave a remaining binding of 98% (KIT D816V; cell-free assay, competition with immobilised ligand; 1 µM).
`COc1cnc(Nc2cccc(S(N)(=O)=O)c2)nc1N1CCN(c2ccccc2)C(=O)C1` has a remaining binding of 55% (KIT D816H; binding, competition with immobilised ligand; 1 µM).
The remaining binding of `N[C@H]1CCN(c2nccc(-c3cnn4ncccc34)n2)C1` is reported as 100% (KIT T670I/V559D; binding; 1 µM).
The remaining binding of `c1cncc(-c2cccc(Nc3nccc(NC4CCCCC4)n3)c2)c1` is reported as 43% (KIT V559D/V654A; binding, competition with immobilised ligand; 10 µM).
`C[C@H](c1ccc(F)cc1)N(Cc1cccc(C(=O)O)c1)C(=O)c1cnc2ccccc2c1` has a remaining binding of 92% (KIT V559D; cell-free assay, competition with immobilised ligand; 1 µM).
The remaining binding of `CN(c1nccc(-c2cnn3ncccc23)n1)C1CC1` is reported as 100% (KIT V559D; binding; 1 µM).
The remaining binding of `C[C@@H]1CN(c2cc(-c3n[nH]c4ccc(OC5(C)CC5)cc34)ncn2)C[C@H](C)O1` is reported as 100% (KIT V559D; cell-free assay, competition with immobilised ligand; 0.1 µM).
For `CN(C)c1ncc(F)c(-c2cnn3ncccc23)n1`, the remaining binding was 91% (KIT D816V; binding; 1 µM).
`COc1ccc2c(O[C@@H]3C[C@H]4C(=O)N[C@]5(C(=O)O)CC5/C=C\CCCCC[C@H](NC(=O)OC5CCCC5)C(=O)N4C3)cc(-c3csc(NC(=O)C(C)C)n3)nc2c1C` (stereo partly drawn) gave a remaining binding of 76% (KIT T670I/V559D; cell-free assay, competition with immobilised ligand; 1 µM).
The remaining binding of `O=C(c1ccc(Nc2nccc(-c3cc4ccccc4s3)n2)cc1)N1CCC(N2CCCC2)CC1` is reported as 18% (KIT V559D; binding, competition with immobilised ligand; 1 µM).
`COc1cnc(Nc2cccc(S(N)(=O)=O)c2)nc1N1CCN(c2ccccc2)CC1` has a remaining binding of 94% (KIT V559D; binding, competition with immobilised ligand; 1 µM).
`O=C(NCCCN1CCOCC1)c1ccc(Nc2ncc(Cl)c(-c3ccc(Cl)s3)n2)cc1` gave a remaining binding of 22% (KIT D816H; binding, competition with immobilised ligand; 1 µM).
The remaining binding of `CN(C)c1nccc(-c2cnc3ncccn23)n1` is reported as 54% (KIT A829P; binding; 1 µM).
`O=C(NS(=O)(=O)c1ccc(NCC2CCOCC2)c([N+](=O)[O-])c1)c1ccc(N2CCN(Cc3ccc(C(F)(F)F)cc3-c3ccc(Cl)cc3)CC2)cc1Oc1cnc2[nH]ccc2c1` gave a remaining binding of 100% (KIT V559D; cell-free assay, competition with immobilised ligand; 1 µM).
The remaining binding of `F[C@@H]1CCN(c2nccc(-c3cnn4ncccc34)n2)C1` is reported as 91% (KIT; binding; 1 µM).
`COc1ncc2cc3ccccc3nc2c1C#N` has a remaining binding of 100% (KIT A829P; cell-free assay, competition with immobilised ligand; 5 µM).
`Nc1ncc2c(n1)-c1c([nH]c3ccc(C#CC4CC4)cc13)CCCC2` has a remaining binding of 89% (KIT D816H; binding, competition with immobilised ligand; 1 µM).
With `O=C(c1ccc(Nc2ncc(Cl)c(-c3ccc(Cl)s3)n2)cc1)N1CCC(N2CCCC2)CC1` the remaining binding was 0.05% (KIT; binding, competition with immobilised ligand; 1 µM).
For `CN(C)c1nccc(-c2cnn3ncccc23)n1`, the remaining binding was 100% (KIT V559D/V654A; binding; 1 µM).
With `CC1=C(C#N)[C@@H](c2ccc3[nH]nc(C)c3c2)C(C#N)=C(c2ccc(Cl)cc2)N1` the remaining binding was 95.4% (KIT; cell-free assay, competition with immobilised ligand; 1 µM).
The remaining binding of `C=CC(=O)N1CCC(C(=O)NCC(=O)N2CCN(c3nc(-c4cnc(N)nc4C(F)F)nc(N4CCOCC4)n3)CC2)CC1` is reported as 100% (KIT V559D/V654A; binding, competition with immobilised ligand; 1 µM).
The remaining binding of `CN([C@@H]1CCc2c(CC(=O)O)c3ccccc3n2C1)S(=O)(=O)c1ccc(F)cc1` is reported as 95% (KIT D816H; cell-free assay, competition with immobilised ligand; 1 µM).
The remaining binding of `O=C(NCC1CCOCC1)c1n[nH]cc1NC(=O)c1c(F)cccc1F` is reported as 100% (KIT; binding, competition with immobilised ligand; 1 µM).
